Laboratory results: ChEMBL document CHEMBL1141385, “Lignans from Dysosma versipellis with inhibitory effects on prostate cancer cell lines” (J Nat Prod, 2007)

Experiments:
[1] = tested on: LNCaP; experiment: Cytotoxicity against androgen sensitive human LNCaP cells; format: cell-based
Procedure, shortened: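 LNCaP (androgen-sensitive human prostate cancer) cells kept as monolayers in DMEM with 10% FBS, 2 mM L-glutamine, penicillin/streptomycin, 5% CO2. Seeded at 5000 cells/well, attached overnight, then exposed to compounds or DMSO vehicle for 48 h. MTS added for 2–4 h at 37 °C; formazan absorbance read at 490 nm. At least three experiments, each in triplicate.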

[2] = tested on: PC-3; experiment: Cytotoxicity against androgen-independent human PC3 cells; format: cell-based
Procedure, shortened: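 PC-3 (androgen-independent human prostate cancer) cells kept as monolayers in DMEM with 10% FBS, 2 mM L-glutamine, penicillin/streptomycin, 5% CO2. Plated at 3000 cells/well and left to attach overnight. Treated with compounds or DMSO vehicle for 48 h. Viability read by MTS (2–4 h, 37 °C) as absorbance at 490 nm. Run at least three times in triplicate.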

Row | Compound | IC50 [1] [µM] | IC50 [2] [µM]
1 | COc1cc(O)cc([C@@H](O)[C@@H]2CO[C@@H](c3ccc(O)c(OC)c3)[C@@H]2CO)c1 [DYSOSMAROL] | 16 | 16
2 | COc1cc([C@@H]2c3cc4c(cc3[C@H](O)[C@H]3COC(=O)[C@H]23)OCO4)cc(OC)c1O | 0.056 | 0.082
3 | COc1cc([C@@H]2c3cc4c(cc3C[C@H]3COC(=O)[C@@H]32)OCO4)cc(OC)c1O [4'-DEMETHYLDEOXYPODOPHYLLOTOXIN] | 0.15 | 0.14
4 | COc1cc([C@@H]2c3cc4c(cc3[C@H](O)[C@H]3COC(=O)[C@H]23)OCO4)cc(OC)c1OC [PODOFILOX] | 0.031 | 0.034
5 | COc1cc([C@@H]2c3cc4c(cc3C[C@H]3COC(=O)[C@@H]32)OCO4)cc(OC)c1OC [DESOXYPODOPHYLLOTOXIN] | 0.03 | 0.032
6 | COc1cc2c(O)c3c(c(-c4ccc5c(c4)OCO5)c2cc1OC)C(=O)OC3 [DIPHYLLIN] | 11.5 | 7.2
